According to ChEMBL document CHEMBL4304739, “Discovery of 3-(Indol-5-yl)-indazole Derivatives as Novel Myeloid Differentiation Protein 2/Toll-like Receptor 4 Antagonists for Treatment of Acute Lung Injury” (J Med Chem, 2019):
The source made the active and inactive calls. No cut-off for these calls is given here.

Columns and labels:
[1] = target: Cyclin-dependent kinase 7 (Homo sapiens) (UniProt P50613); experiment: Inhibition of wild-type human full length CDK7 (M1 to L344 residues) expressed in mammalian expression system at 1 uM by Kinomescan method
Outline: (§1)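 KINOMEscan competition binding screen at 1 μM compound. Results reported as % of control = (test − positive control)/(DMSO negative control − positive control) × 100, where lower values mean stronger hits.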

[2] = target: Mitogen-activated protein kinase 8 (Homo sapiens) (UniProt P45983); experiment: Inhibition of wild-type human full length JNK1 (M1 to Q384 residues) expressed in mammalian expression system at 1 uM by Kinomescan method; outline: as §1
[3] = target: Serine/threonine-protein kinase pim-3 (Homo sapiens) (UniProt Q86V86); experiment: Inhibition of wild-type human partial length PIM3 (G16 to A317 residues) expressed in bacterial expression system at 1 uM by Kinomescan method
Outline: (§2)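 Binding-competition screen on the KINOMEscan platform, run by the provider, with the test compound at 1 μM. Readout is percent of control: (test signal − positive control signal)/(negative control signal − positive control signal) × 100. The DMSO negative control is set as 100% Ctrl and a control compound as 0% Ctrl. Lower values mean stronger hits.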

[4] = target: Dual specificity tyrosine-phosphorylation-regulated kinase 1B (Homo sapiens) (UniProt Q9Y463); experiment: Inhibition of wild-type human full length DYRK1B (M1 to S629 residues) expressed in bacterial expression system at 1 uM by Kinomescan method; outline: as §1
[5] = target: Phosphatidylinositol 4-phosphate 3-kinase C2 domain-containing subunit beta (Homo sapiens) (UniProt O00750); experiment: Inhibition of wild-type human partial length PIK3C2B (M1 to L1634 residues) expressed in mammalian expression system at 1 uM by Kinomescan method; outline: as §2
Mus musculus [6] = experiment: Antiinflammatory activity in LPS-induced C57BL/6 mouse model of acute lung injury assessed as reduction in IL6 mRNA level at 10 mg/kg, iv pretreated for 15 mins followed by LPS stimulation and measured after 6 hrs by SYBR green staining-based qRT-PCR analysis; format: functional, organism-based
Outline: (§3)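 Total lung RNA extracted, with DNase I removal of residual DNA. Quantitative PCR with mouse gene primers; each gene normalized to β-actin. C57BL/6 mice given compound iv 15 min before intraperitoneal LPS (20 mg/kg) and killed at 6 h.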

[7] = target: Serine/threonine-protein kinase PLK3 (Homo sapiens) (UniProt Q9H4B4); experiment: Inhibition of wild-type human partial length PLK3 (A42 to L334 residues) expressed in mammalian expression system at 1 uM by Kinomescan method; outline: as §2
[8] = target: Cyclin-dependent kinase 2 (Homo sapiens) (UniProt P24941); experiment: Inhibition of wild-type human full length CDK2 (M1 to L298 residues) expressed in bacterial expression system at 1 uM by Kinomescan method; outline: as §1
[9] = target: MAP kinase-activated protein kinase 2 (Homo sapiens) (UniProt P49137); experiment: Inhibition of wild-type human partial length MAPKAPK2 (V48 to D345 residues) expressed in bacterial expression system at 1 uM by Kinomescan method; outline: as §2
[10] = target: Platelet-derived growth factor receptor alpha (Homo sapiens) (UniProt P16234); experiment: Inhibition of wild-type human partial length PDGFRA (V575 to D1002 residues) expressed in mammalian expression system at 1 uM by Kinomescan method; outline: as §2
[11] = system: Serine/threonine-protein kinase B-raf (Homo sapiens), P15056 [V600E]; experiment: Inhibition of human partial length BRAF V600E mutant (S429 to E741 residues) expressed in mammalian expression system at 1 uM by Kinomescan method; outline: as §1
[12] = target: Cyclin-dependent kinase 19 (Homo sapiens) (UniProt Q9BWU1); experiment: Inhibition of wild-type human partial length CDK11 (M1 to N360 residues) expressed in bacterial expression system at 1 uM by Kinomescan method; outline: as §2
[13] = target: ALK tyrosine kinase receptor (Homo sapiens) (UniProt Q9UM73); experiment: Inhibition of wild-type human partial length ALK (I1088 to E1409 residues) expressed in mammalian expression system at 1 uM by Kinomescan method; outline: as §2
[14] = target: Mitogen-activated protein kinase 14 (Homo sapiens) (UniProt Q16539); experiment: Inhibition of wild-type human full length p38-alpha (M1 to S360 residues) expressed in bacterial expression system at 1 uM by Kinomescan method; outline: as §1
[15] = target: Platelet-derived growth factor receptor beta (Homo sapiens) (UniProt P09619); experiment: Inhibition of wild-type human partial length PDGFRB (V582 to Y1009 residues) expressed in bacterial expression system at 1 uM by Kinomescan method; outline: as §2
[16] = target: Serine/threonine-protein kinase PAK 1 (Homo sapiens) (UniProt Q13153); experiment: Inhibition of wild-type human partial length PAK1 (S149 to H545 residues) expressed in bacterial expression system at 1 uM by Kinomescan method; outline: as §2
[17] = target: Serine/threonine-protein kinase ULK2 (Homo sapiens) (UniProt Q8IYT8); experiment: Inhibition of wild-type human partial length ULK2 (M1 to S301 residues) expressed in mammalian expression system at 1 uM by Kinomescan method
Outline: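 Single-concentration screen at 1 μM on the KINOMEscan panel (98 kinases), run by the platform provider. Results are given as percent of control: % Ctrl = [(test signal − positive control signal)/(negative control signal − positive control signal)] × 100. DMSO serves as negative control (100% Ctrl) and a control compound as positive control (0% Ctrl). Lower values mean stronger binding hits.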

[18] = target: Receptor tyrosine-protein kinase erbB-2 (Homo sapiens) (UniProt P04626); experiment: Inhibition of wild-type human partial length ERBB2 (K646 to V1225 residues) expressed in mammalian expression system at 1 uM by Kinomescan method; outline: as §2
[19] = target: Tyrosine-protein kinase JAK3 (Homo sapiens) (UniProt P52333); experiment: Inhibition of wild-type human partial length JAK3 JH1 catalytic domain (I781 to S1124 residues) expressed in mammalian expression system at 1 uM by Kinomescan method; outline: as §2
Mus musculus [20] = experiment: Antiinflammatory activity in LPS-induced C57BL/6 mouse model of acute lung injury assessed as reduction in COX2 mRNA level at 10 mg/kg, iv pretreated for 15 mins followed by LPS stimulation and measured after 6 hrs by SYBR green staining-based qRT-PCR analysis; format: functional, organism-based; outline: as §3
[21] = target: Mitogen-activated protein kinase kinase kinase 9 (Homo sapiens) (UniProt P80192); experiment: Inhibition of wild-type human partial length MLK1 (V88 to W426 residues) expressed in bacterial expression system at 1 uM by Kinomescan method; outline: as §2
[22] = target: Macrophage colony-stimulating factor 1 receptor (Homo sapiens) (UniProt P07333); experiment: Inhibition of wild-type human partial length CSF1R (I564 to S939 residues) expressed in bacterial expression system at 1 uM by Kinomescan method; outline: as §2
[23] = target: Phosphatidylinositol 4,5-bisphosphate 3-kinase catalytic subunit alpha isoform (Homo sapiens) (UniProt P42336); experiment: Inhibition of wild-type human partial length PIK3CA (R108 to N1068 residues) expressed in mammalian expression system at 1 uM by Kinomescan method; outline: as §2
[24] = target: Hepatocyte growth factor receptor (Homo sapiens) (UniProt P08581); experiment: Inhibition of wild-type human partial length MET (D1010 to S1367 residues) expressed in bacterial expression system at 1 uM by Kinomescan method; outline: as §2

Chain of Macrophage colony-stimulating factor 1 receptor (Homo sapiens) (P07333 whole entry, the tested form may be a part, canonical isoform): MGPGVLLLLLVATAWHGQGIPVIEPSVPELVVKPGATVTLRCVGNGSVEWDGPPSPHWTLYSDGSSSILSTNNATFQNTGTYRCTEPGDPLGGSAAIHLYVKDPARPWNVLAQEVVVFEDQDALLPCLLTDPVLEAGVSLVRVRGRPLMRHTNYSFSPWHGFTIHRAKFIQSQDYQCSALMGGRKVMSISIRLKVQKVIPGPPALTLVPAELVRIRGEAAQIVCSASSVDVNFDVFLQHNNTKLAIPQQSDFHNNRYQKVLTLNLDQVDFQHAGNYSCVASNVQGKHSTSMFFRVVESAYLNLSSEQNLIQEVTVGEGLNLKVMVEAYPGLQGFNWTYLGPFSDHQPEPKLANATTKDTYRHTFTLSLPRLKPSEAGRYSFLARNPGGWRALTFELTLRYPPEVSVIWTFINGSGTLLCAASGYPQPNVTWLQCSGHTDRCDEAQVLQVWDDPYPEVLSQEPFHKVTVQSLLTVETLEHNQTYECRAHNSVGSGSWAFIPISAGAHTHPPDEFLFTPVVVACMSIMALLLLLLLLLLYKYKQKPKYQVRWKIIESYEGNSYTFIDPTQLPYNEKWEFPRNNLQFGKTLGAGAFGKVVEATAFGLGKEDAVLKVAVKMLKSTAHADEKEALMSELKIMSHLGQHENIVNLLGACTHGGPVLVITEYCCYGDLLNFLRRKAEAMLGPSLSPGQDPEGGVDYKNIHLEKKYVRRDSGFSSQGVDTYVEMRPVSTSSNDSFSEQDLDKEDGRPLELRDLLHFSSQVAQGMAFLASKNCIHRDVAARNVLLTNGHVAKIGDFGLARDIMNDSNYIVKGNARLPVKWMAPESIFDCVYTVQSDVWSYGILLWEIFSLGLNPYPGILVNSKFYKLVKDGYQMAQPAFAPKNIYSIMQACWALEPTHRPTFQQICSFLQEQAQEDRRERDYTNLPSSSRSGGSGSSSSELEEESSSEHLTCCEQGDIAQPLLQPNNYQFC
Chain of Mitogen-activated protein kinase 14 (Homo sapiens) (Q16539 whole entry, the tested form may be a part): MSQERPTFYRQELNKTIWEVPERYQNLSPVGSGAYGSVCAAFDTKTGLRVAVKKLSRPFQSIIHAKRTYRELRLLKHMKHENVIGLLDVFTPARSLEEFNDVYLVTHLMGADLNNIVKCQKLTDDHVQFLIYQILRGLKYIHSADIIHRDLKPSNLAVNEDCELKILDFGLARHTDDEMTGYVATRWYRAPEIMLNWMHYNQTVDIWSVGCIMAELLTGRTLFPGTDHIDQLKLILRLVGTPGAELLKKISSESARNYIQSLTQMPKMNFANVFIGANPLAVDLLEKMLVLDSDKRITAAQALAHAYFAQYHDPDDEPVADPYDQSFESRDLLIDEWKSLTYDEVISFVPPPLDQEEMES
Chain of Phosphatidylinositol 4,5-bisphosphate 3-kinase catalytic subunit alpha isoform (Homo sapiens) (P42336 whole entry, the tested form may be a part, canonical isoform): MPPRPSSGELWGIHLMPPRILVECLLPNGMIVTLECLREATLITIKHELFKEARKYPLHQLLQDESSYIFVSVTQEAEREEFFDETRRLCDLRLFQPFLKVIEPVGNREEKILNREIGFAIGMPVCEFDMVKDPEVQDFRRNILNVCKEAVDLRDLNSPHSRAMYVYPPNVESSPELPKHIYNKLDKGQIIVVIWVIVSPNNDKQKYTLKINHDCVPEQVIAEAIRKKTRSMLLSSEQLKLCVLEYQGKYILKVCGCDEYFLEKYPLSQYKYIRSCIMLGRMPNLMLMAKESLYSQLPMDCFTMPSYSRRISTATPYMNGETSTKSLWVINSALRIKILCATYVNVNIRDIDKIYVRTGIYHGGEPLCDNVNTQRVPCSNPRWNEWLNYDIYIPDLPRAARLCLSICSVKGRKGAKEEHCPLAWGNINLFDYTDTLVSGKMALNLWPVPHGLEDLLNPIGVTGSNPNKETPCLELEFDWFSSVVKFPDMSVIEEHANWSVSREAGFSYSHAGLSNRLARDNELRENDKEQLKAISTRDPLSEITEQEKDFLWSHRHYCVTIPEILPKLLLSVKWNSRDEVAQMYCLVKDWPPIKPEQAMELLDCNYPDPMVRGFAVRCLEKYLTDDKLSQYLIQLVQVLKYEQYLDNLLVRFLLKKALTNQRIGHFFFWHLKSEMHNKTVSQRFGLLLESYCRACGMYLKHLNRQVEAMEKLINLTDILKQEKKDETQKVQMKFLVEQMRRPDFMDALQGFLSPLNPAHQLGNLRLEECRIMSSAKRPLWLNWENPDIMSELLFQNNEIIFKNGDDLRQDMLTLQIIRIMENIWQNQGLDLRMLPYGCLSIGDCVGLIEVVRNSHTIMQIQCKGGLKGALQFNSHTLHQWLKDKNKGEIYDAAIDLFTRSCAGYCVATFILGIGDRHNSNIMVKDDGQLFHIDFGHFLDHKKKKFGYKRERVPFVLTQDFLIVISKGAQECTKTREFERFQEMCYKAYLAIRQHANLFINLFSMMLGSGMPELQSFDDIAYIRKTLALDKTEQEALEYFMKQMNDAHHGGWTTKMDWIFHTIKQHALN
Chain of Cyclin-dependent kinase 19 (Homo sapiens) (Q9BWU1 whole entry, the tested form may be a part): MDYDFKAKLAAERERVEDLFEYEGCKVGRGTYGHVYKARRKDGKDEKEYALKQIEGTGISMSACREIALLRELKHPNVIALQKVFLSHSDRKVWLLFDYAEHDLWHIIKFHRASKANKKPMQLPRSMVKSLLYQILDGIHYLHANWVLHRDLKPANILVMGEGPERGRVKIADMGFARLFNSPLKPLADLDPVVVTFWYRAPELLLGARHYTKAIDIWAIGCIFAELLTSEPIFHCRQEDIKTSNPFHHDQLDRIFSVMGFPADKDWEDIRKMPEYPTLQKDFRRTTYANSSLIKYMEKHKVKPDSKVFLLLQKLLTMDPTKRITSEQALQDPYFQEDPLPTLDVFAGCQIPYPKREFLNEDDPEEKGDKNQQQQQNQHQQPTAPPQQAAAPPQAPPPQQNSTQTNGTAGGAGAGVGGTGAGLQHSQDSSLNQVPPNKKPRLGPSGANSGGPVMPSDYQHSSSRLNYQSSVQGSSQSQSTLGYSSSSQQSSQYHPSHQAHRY
Chain of Serine/threonine-protein kinase PAK 1 (Homo sapiens) (Q13153 whole entry, the tested form may be a part): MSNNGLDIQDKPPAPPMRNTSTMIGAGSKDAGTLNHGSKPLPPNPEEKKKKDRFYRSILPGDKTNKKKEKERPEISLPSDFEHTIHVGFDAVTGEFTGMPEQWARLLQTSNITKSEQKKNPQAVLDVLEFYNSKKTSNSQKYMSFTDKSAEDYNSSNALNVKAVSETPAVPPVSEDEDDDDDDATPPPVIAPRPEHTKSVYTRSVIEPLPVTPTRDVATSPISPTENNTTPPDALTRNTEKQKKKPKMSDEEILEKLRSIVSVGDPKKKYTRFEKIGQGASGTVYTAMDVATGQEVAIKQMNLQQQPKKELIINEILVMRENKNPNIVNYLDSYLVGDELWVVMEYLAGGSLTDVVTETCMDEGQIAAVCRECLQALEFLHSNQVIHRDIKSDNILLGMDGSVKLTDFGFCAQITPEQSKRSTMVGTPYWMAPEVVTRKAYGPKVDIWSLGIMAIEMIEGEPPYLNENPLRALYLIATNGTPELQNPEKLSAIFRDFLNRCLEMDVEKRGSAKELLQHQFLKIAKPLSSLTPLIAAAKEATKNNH
Chain of Serine/threonine-protein kinase PLK3 (Homo sapiens) (Q9H4B4 whole entry, looked up, the tested form may be a part): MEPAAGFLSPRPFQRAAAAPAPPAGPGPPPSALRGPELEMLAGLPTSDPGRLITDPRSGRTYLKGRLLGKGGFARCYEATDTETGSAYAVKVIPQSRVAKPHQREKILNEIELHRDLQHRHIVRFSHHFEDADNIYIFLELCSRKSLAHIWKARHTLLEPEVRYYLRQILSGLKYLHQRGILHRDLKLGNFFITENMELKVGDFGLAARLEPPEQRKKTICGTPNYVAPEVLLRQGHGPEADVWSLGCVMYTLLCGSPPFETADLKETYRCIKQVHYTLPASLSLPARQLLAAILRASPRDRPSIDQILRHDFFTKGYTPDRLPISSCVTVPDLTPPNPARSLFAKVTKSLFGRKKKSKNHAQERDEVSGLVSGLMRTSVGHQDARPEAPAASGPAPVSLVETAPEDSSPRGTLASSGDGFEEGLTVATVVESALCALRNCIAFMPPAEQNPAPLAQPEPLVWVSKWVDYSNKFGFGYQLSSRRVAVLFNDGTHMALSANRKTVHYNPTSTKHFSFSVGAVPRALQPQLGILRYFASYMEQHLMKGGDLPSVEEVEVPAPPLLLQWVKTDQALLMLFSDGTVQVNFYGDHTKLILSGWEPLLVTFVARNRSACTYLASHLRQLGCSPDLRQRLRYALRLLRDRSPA
Chain of Cyclin-dependent kinase 7 (Homo sapiens) (P50613 whole entry, the tested form may be a part): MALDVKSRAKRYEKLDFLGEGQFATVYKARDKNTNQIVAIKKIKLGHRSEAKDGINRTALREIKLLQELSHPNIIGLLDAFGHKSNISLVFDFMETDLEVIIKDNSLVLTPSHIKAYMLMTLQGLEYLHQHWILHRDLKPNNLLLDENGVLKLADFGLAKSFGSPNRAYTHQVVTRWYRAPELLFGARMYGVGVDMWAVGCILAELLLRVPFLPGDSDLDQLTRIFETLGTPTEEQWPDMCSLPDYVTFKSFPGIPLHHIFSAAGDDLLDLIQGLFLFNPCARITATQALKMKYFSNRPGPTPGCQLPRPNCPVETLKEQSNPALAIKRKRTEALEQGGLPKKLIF
Chain of MAP kinase-activated protein kinase 2 (Homo sapiens) (P49137 whole entry, looked up, the tested form may be a part): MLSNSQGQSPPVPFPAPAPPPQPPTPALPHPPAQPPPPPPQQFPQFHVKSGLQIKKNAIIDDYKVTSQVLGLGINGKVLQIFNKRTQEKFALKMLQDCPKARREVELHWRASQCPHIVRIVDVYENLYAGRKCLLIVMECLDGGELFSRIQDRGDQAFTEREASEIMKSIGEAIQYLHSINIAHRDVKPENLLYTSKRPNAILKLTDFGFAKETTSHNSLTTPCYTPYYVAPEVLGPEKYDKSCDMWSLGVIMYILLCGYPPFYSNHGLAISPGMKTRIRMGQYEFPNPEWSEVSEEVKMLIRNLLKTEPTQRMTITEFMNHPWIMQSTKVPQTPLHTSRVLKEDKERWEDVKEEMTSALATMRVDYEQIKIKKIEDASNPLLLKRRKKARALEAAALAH

## O=C(Nc1ccc2[nH]nc(-c3ccc4[nH]ccc4c3)c2c1)c1c(Cl)cccc1Cl
[1]
  inhibition: inactive
[2]
  inhibition: inactive
[3]
  inhibition: inactive
[4]
  inhibition: inactive
[5]
  inhibition: inactive
Mus musculus [6]
  Activity: Active
[7]
  inhibition: inactive
[8]
  inhibition: inactive
[9]
  inhibition: inactive
[10]
  inhibition: inactive
[11]
  inhibition: inactive
[12]
  inhibition: inactive
[13]
  inhibition: inactive
[14]
  inhibition: inactive
[15]
  inhibition: inactive
[16]
  inhibition: inactive
[17]
  inhibition: inactive
[18]
  inhibition: inactive
[19]
  inhibition: inactive
Mus musculus [20]
  Activity: Active
[21]
  inhibition: inactive
[22]
  inhibition: inactive
[23]
  inhibition: inactive
[24]
  inhibition: inactive
